A selection: hits, their analogues and other compounds. The true share with any hit is near 2.5%.
SIAE inh – inhibitors of human sialic acid acetylesterase SIAE. actives 0.69% (n = 370,000). SIAE FP-Rh probe binding, fluorescence polarization. inhibition, % at 9.66 µM. AID 1053197;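 active = inhibition above a cutoff: mean of compounds within the control limits plus 3 SD of those, cut at about 17% in these data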
mABHD4 FP – inhibits mouse alpha/beta hydrolase domain 4; Q8VD66; purified mABHD4, FP-Rh probe fluorescence polarization; inhibition, % at 8.92 µM; actives 0.54% (n = 370,000); AID 720543;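 active = inhibition exceeding the mean over every tested compound plus 3 SD, cut at about 30% in these data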
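Test system: mABHD4 protein; Read-out basis: % inhibition; Incubation: 45 min + 60 min at 25 °C; Repeats: single replicate; Technique: fluorescence polarization with parallel and perpendicular emission, 525/598 nm; Compound: 8.92 µM, single dose; Benchmarks: full inhibition S159A mutant plus DMSO, zero as sample-well median.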
PRMT1 inh – blocks human protein arginine methyltransferase 1. Q99873. recombinant PRMT1, activity-based probe fluorescence polarization. inhibition, % at 2.79 µM. actives 1.3% (n = 370,000);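 active = inhibition above about 21% made by adding two undisclosed values, limit read from the data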
Target sequence (Q99873 whole entry, looked up): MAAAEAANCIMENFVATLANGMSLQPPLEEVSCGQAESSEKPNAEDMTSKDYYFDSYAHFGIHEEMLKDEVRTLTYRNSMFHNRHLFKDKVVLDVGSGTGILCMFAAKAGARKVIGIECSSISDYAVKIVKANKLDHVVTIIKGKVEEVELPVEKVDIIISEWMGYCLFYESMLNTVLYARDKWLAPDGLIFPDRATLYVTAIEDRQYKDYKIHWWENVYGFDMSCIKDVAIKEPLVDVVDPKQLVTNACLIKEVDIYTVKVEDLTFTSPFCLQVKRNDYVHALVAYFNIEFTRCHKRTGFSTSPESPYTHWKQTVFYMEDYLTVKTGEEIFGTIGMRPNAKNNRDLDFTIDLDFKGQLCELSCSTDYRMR
HTRA1 inh – HTRA1 (human) protease inhibition; inhibition, % at 5.96 µM; AID 504803; actives 0.5% (n = 340,000); Q92743; recombinant HTRA1, FP-rhodamine activity-based probe, fluorescence polarization; in the data active = inhibition above about 36%
TCR-CD3 inh – blocks the human TCR-CD3 interaction. actives 0.37% (n = 360,000). TAMRA-labeled TCR probe fluorescence, biochemical. inhibition, % at 9.4 µM; in the data active = inhibition above about 19%;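 also: recombinant mutant TCR 2C K166C tagged with TAMRA read by polarization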
SIAE inh conf – human SIAE inhibition, confirmation; shares compounds with SIAE inh; SIAE FP-Rh activity-based probe, fluorescence polarization; inhibition, % at 9.66 µM; actives 13% (n = 2,300); AID 1117263;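 active = mean inhibition of the replicates above the hit cutoff set in the primary screen, cut at about 17% in these data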;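 also: inhibitors lower polarization as more probe stays unbound to SIAE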
Each line names hits and unclear results; the compound was inactive in the other large screens (follow-up assays come after a bar, where shown).

CCC(c1nnc(SCC(=O)NC2CCCCC2)n1Cc1ccccc1)N(C)C (stereo unspecified)	SIAE inh 19 | SIAE inh conf inactive
O=C(Nc1ccc(S(=O)(=O)NC2=NCCCCC2)cc1)c1cccc(OC(F)F)c1	none
Cc1cccc(NC(=O)Nc2nc3ncccn3c2-c2ccc(F)cc2)c1	none (no result: HTRA1 inh, TCR-CD3 inh)
C[C@H](CO)N1C[C@H](C)[C@H](CN(C)S(=O)(=O)c2cccs2)Oc2ccc(NC(=O)Nc3ccc4c(c3)OCO4)cc2CC1=O	SIAE inh 21 | SIAE inh conf inactive
CC(=O)N1CCN(S(=O)(=O)c2cccc(C(=O)OCc3ccc(C(C)(C)C)cc3)c2)CC1	none
O=C(/C=C/c1ccc(Br)cc1)c1ccc(NC2=NCCCS2)cc1	SIAE inh 40 | SIAE inh conf inactive
CN(C)c1ccc(CNc2ccc3c(c2)ncn3C(C)(C)C)cc1	SIAE inh 18 | SIAE inh conf inactive
C#CCONC(=O)c1cc(OCC(F)(F)F)ccc1OCC(F)(F)F	SIAE inh 18 | SIAE inh conf inactive
COC(=O)[C@]12C[C@H](CC(=O)NCCCN3CCCC3=O)C(=O)N(Cc3ccccc3)C1=C[C@H](C(C)C)O[C@@H]2C1CC1	SIAE inh 20 (no result: HTRA1 inh) | SIAE inh conf inactive
Cc1ccc(S(C)(=O)=O)cc1C(=O)Nc1ccc(S(=O)(=O)Nc2nccs2)cc1	SIAE inh 24 | SIAE inh conf inactive
CCN(CC)C(=S)SCC(=O)Nc1ccc(S(N)(=O)=O)cc1	none
O=C(O)C1(c2ccccc2)CCN(S(=O)(=O)c2ccc(F)c(F)c2)CC1	SIAE inh 20 | SIAE inh conf inactive
Cc1nc(NN)c2c3c(sc2n1)COC(C)(C)C3	SIAE inh 27 | SIAE inh conf inactive
CN1/C(=C\C(=O)Nc2ccc(Br)cc2)C(C)(C)c2ccccc21	SIAE inh 26 | SIAE inh conf inactive
Cc1cccc(/C=C/C(=O)c2ccc(NC3=NCCCS3)cc2)c1	SIAE inh 53 | SIAE inh conf inactive
O=C(CSc1nncs1)Nc1ccc2[nH]c(=O)[nH]c2c1	SIAE inh 17 | SIAE inh conf inactive
C[C@H]1CNC(=O)c2c(C(=O)NC3CCN(C(=O)OC(C)(C)C)CC3)ncn21	none (no result: HTRA1 inh)
CC1CN(S(=O)(=O)c2cccc(C(=O)OC(C)C(=O)NC3CCCCC3C)c2)CC(C)O1 (stereo unspecified)	none
CCOC(=O)[C@]12CCCCC/C=C\1N(CCc1ccc(Cl)cc1)C(=O)[C@H]2CC(=O)N1CCCC1	none (no result: HTRA1 inh, TCR-CD3 inh)
COC(=O)C(C)Oc1ccc(Cl)c(CN2OCC(C)(C)C2=O)c1 (stereo unspecified)	none
CC(/C=C(\NC(=O)c1ccccc1)C(=O)N=Nc1c(O)[nH]c2ccc(C)cc12)=C\c1ccccc1	SIAE inh 21 | SIAE inh conf inactive
CC(=O)Nc1ccc(N(C)C)cc1[N+](=O)[O-]	none
Nc1ncnc2c1ncn2C1OC(C(=O)NC2CC2)C(O)C1O (stereo unspecified)	none
COc1ccc(S(=O)(=O)N2CCCC2)cc1C(=O)O	SIAE inh 18 | SIAE inh conf inactive
CCn1c(-c2ccccc2)c[nH]c1=S	none
Cc1cc(Cl)ccc1NC(=O)COC(=O)c1cc([N+](=O)[O-])ccc1N1CCOCC1	none
COC(=O)C1CCN(C2CN(Cc3ccc(F)cc3)S(=O)(=O)C2)CC1 (stereo unspecified)	none (no result: HTRA1 inh)
COc1ccc(Nc2cc(C)nc3ccc(OC)cc23)cc1	SIAE inh 19 | SIAE inh conf inactive
O=C1CC(c2ccco2)CC(O)=C1C=Nc1ccccc1-c1ccccc1 (stereo unspecified)	SIAE inh 27 | SIAE inh conf inactive
CCN(CC)CC(O)CNc1ccnc2c(Cl)ccc(Cl)c12 (stereo unspecified)	none
COc1ccccc1OCCCCN1CCN(c2ccccc2OC)CC1	none
C=CCn1c(SCC(=O)N(CC)C2CCS(=O)(=O)C2)nc2sc3c(c2c1=O)CCC3 (stereo unspecified)	SIAE inh 18 | SIAE inh conf inactive
O=C1CCC[C@H]2C[C@H](NCc3ccc(Br)cc3)CC[C@]23CCCN13	none (no result: HTRA1 inh, TCR-CD3 inh)
CC(C)(C)c1ccc(-c2nnc(SCc3cccc4ccccc34)n2Cc2ccco2)cc1	none (no result: HTRA1 inh, TCR-CD3 inh)
COc1cc2ncnc(NCCCN3CCOCC3)c2cc1OC	SIAE inh 38 | SIAE inh conf inactive
COc1cc(CNc2ccc(N3CCOCC3)cc2)ccc1OCC(=O)NC(C)(C)C	SIAE inh 19 | SIAE inh conf inactive
COc1ccc(S(=O)(=O)N2CCC3CC2c2c(-c4ccc(C(F)(F)F)cc4)cccc23)cc1 (stereo unspecified)	none (no result: HTRA1 inh)
COc1ccccc1CNc1nc(NCc2ccccc2)nc2ccsc12	none (no result: HTRA1 inh)
C[C@H](CO)N1C[C@H](C)[C@H](CN(C)S(=O)(=O)c2cccc(F)c2)Oc2ncc(-c3cccc(C(=O)N(C)C)c3)cc2C1=O	none
Cc1ccc(S(=O)(=O)NC(=O)c2cc(C)n(C3CC3)c2C)cc1	SIAE inh 24 | SIAE inh conf inactive
COc1nc(OC)nc(N2CCC(C(=O)N(C)Cc3ccco3)CC2)n1	none (no result: HTRA1 inh, TCR-CD3 inh)
CCn1c(C)cc(/C=C2/NC(=O)N(CC(=O)Nc3cccc(C)c3)C2=O)c1C	none
CCC(=O)Nc1nnc(SCCOC)s1	SIAE inh 58 | SIAE inh conf inactive
Cc1csc(Nc2ccc(Cl)cc2)n1	SIAE inh 19 | SIAE inh conf inactive
CC(=O)N1c2ccc(S(=O)(=O)NCc3ccccc3Cl)cc2CC1C (stereo unspecified)	SIAE inh 18 | SIAE inh conf inactive
Cc1ccc(S(=O)(=O)NNC(=O)C(=O)NNS(=O)(=O)c2ccc(C)cc2)cc1	none
OC(c1ccccc1)C(NCCNCc1ccccc1)c1ccccc1 (stereo unspecified)	none
CON(C)C(=O)C(C)(C)CC#CCN(CC#Cc1ccccc1)S(=O)(=O)c1ccc(C)cc1	none (no result: HTRA1 inh)
Cc1nn(Cc2ccc(Cl)cc2Cl)c(C)c1NC(=O)c1nc2n(n1)C(C(F)F)CC(C)N2 (stereo unspecified)	SIAE inh 31 | SIAE inh conf inactive
O=C(c1cccc(S(=O)(=O)N2CCCCCC2)c1)N1CCN(c2ccccc2)CC1	SIAE inh 17 | SIAE inh conf inactive
O=C(CSc1nnc(-c2ccc(S(=O)(=O)N3CCCC3)cc2)o1)NCc1ccco1	none
COc1cccc2c1O/C(=N\O)C(C(=O)Nc1ccc(C)cc1)C2 (stereo unspecified)	SIAE inh 21 | SIAE inh conf inactive
Cc1nn(Cc2ccc(Cl)cc2Cl)c(C)c1NC(=O)c1nn(C)cc1Cl	none
COc1cc(S(=O)(=O)NCc2ccccc2)ccc1F	SIAE inh 19 | SIAE inh conf inactive
CCCC1CCC2(CCCN2CCOC(=S)Nc2ccccc2)CC1 (stereo unspecified)	none (no result: HTRA1 inh, TCR-CD3 inh)
CCC(C(=O)OCC(=O)N(CCOC)c1c(N)n(Cc2ccccc2)c(=O)[nH]c1=O)c1ccccc1 (stereo unspecified)	none
Cc1oc(-c2ccccc2F)nc1CSCC(=O)NCc1ccc2c(c1)OCO2	none
COc1cc(OC)c(NC(=O)N2CCOCC2)cc1Cl	SIAE inh 25 | SIAE inh conf inactive
CCc1cc(/C(Cc2ccc3ccccc3n2)=N\O)c(O)cc1O	SIAE inh 61 | SIAE inh conf 40
C=CCOc1ccc(CNn2cn[nH]c2=S)cc1OCC	SIAE inh 47 | SIAE inh conf inactive
